One test deals with Coagulation factor X (Homo sapiens, UniProt P00742). Description: Binding affinity against Coagulation factor X. The procedure, abridged:
(§1)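 Chromogenic pNA assays used human plasma factor Xa with S-2222, human plasmin with S-2251, human kidney urokinase with S-2444, and human plasma activated protein C with S-2366. Rates were read over 2 min at 25 °C. A 2 h enzyme–inhibitor preincubation tested for slow binding. For non-slow binders, Ki came from Lineweaver–Burk plots at five substrate levels over a 10-fold range around Km, using at least five points in duplicate.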

A further test has as its target Chymotrypsinogen A (Bos taurus, UniProt P00766). Put plainly: Binding affinity against Chymotrypsin. In outline:
(§2)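 Enzymes: bovine pancreatic α-chymotrypsin with S-2586 (MeO-Suc-Arg-Pro-Tyr-pNA), human plasma kallikrein with S-2288, porcine pancreatic elastase with Suc-Ala-Ala-Ala-pNA, and bovine pancreatic trypsin. Initial velocity was read at 25 °C over 2 min. A 2 h preincubation was used to screen for slow binding. For competitive inhibitors, Ki came from Lineweaver–Burk plots at five substrate concentrations spanning 10-fold around Km, using at least five points in duplicate.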

Test [1] in a line: Concentration of inhibitor required to produce a 2-fold prolongation in activated partial Thromboplastin time (APTT) in human plasma. Type of test: functional. In outline: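 Pooled citrated normal human plasma, APTT reagent and inhibitor were incubated for 5 min at 37 °C. Clotting was started with CaCl2 from a 25 mM aqueous solution and timed on a coagulometer. The inhibitor concentration that doubled the APTT was determined in duplicate.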

Test [2] addresses T1, Plasminogen (Homo sapiens, UniProt P00747). Put plainly: Binding affinity against plasmin. The procedure, abridged:
as §1

Test [3] is described as follows: Binding affinity against protein Ca. The procedure, abridged:
as §1

Test [4] has as its target T2, Prothrombin (Homo sapiens, UniProt P00734). Description: Concentration of inhibitor required to produce a 2-fold prolongation in Thrombin time (TT). In outline: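 Pooled citrated normal human plasma was incubated with inhibitor for 1 min at 37 °C; the inhibitor was serially diluted in buffer from a DMSO stock. Human α-thrombin was then added from a 5 units/mL solution in 50 mM sodium phosphate, 0.1% PEG, pH 7.4. Clotting was timed on a coagulometer, and the concentration that doubled the thrombin time was determined in duplicate.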

For another test, the target named is T3, Serine protease 1 (Bos taurus, UniProt P00760).
T3 sequence (P00760 whole entry): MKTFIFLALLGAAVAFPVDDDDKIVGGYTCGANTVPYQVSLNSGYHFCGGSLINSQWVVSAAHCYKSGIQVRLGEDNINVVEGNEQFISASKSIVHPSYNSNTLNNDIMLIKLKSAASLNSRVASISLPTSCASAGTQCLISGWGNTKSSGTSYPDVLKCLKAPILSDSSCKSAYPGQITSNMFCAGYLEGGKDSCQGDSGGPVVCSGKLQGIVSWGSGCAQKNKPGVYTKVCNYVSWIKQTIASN
Put plainly: Binding affinity against Trypsin. The procedure, abridged: as §2

Test [5] concerns the target Urokinase-type plasminogen activator (Homo sapiens, UniProt P00749). Put plainly: Binding affinity against Urokinase plasminogen activator. In outline: as §1
Test [6] addresses T2, Prothrombin. Put plainly: Binding affinity against gamma thrombin. In outline:
(§3)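 Human α-thrombin or human γ-thrombin was assayed with S-2238 (H-D-Phe-Pip-Arg-pNA), with velocity measured over 2 min at 25 °C. A 2 h preincubation screened for slow binding. For competitive inhibitors, Ki came from Lineweaver–Burk plots at five substrate concentrations over 10-fold around Km; slow binders were fitted to the slow-binding rate equations. At least five points were run in duplicate.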

Test [7] concerns the target T2, Prothrombin. Description: Binding affinity against thrombin. The procedure, abridged:
as §3

The target in test [8] is T2, Prothrombin. Description: Binding affinity against alpha thrombin. The procedure, abridged:
as §3

The target in test [9] is Plasma kallikrein (Homo sapiens) (UniProt P03952). Put plainly: Binding affinity against plasma kallikrein.
Chain of Plasma kallikrein (Homo sapiens) (P03952 whole entry, looked up): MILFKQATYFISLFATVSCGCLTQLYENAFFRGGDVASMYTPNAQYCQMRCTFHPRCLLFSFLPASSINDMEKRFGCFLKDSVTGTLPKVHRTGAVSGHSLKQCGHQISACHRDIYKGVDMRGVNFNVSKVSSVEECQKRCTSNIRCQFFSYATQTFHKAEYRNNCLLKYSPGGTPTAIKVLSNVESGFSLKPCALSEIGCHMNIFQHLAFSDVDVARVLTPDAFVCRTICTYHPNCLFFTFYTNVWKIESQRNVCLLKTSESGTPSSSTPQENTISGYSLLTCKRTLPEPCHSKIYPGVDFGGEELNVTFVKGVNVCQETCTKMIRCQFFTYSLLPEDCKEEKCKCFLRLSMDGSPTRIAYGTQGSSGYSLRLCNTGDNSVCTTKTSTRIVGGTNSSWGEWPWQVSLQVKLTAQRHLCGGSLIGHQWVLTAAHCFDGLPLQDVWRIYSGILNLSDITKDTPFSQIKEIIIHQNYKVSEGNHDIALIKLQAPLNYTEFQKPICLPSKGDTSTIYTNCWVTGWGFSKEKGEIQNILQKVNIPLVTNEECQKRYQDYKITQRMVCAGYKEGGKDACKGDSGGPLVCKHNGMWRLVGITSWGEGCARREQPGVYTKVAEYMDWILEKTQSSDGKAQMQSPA
Another test deals with T4, Cathepsin G (Homo sapiens, UniProt P08311).
T4 sequence (P08311 whole entry): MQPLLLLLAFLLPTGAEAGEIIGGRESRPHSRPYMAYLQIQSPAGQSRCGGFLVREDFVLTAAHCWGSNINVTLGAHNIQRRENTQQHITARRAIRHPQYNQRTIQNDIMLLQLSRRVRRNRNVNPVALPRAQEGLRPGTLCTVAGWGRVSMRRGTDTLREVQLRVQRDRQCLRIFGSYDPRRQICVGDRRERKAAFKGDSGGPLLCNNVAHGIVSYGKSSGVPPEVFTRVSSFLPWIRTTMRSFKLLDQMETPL
Put plainly: Binding affinity against cathepsin G.

The target of test [10] is T1, Plasminogen. Put plainly: Binding affinity against Plasmin. In outline: as §1

Each structure is given as a SMILES string.

T1 sequence (P00747 97-580 limits assumed): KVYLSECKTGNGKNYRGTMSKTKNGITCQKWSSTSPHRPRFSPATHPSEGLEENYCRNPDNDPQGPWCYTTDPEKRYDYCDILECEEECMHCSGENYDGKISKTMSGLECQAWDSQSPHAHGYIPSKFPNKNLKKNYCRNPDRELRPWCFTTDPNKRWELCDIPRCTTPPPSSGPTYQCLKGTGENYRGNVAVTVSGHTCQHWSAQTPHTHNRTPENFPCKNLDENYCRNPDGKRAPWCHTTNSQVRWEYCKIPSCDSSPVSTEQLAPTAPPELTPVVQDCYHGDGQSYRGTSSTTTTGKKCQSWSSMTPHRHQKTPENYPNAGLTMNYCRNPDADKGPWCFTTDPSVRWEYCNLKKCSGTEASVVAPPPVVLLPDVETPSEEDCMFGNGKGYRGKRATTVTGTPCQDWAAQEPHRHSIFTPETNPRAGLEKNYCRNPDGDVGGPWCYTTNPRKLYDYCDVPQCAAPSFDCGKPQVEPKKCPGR
T1 sequence (P00747 581-810 limits assumed): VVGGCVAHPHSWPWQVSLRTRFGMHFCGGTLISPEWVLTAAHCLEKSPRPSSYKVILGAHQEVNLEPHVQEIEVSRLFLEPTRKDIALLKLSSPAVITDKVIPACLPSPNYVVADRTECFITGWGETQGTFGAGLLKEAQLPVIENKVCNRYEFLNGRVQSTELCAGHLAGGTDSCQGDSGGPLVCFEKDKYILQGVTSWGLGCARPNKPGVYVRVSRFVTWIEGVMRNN
Chain of Coagulation factor X (P00742 41-179 limits assumed): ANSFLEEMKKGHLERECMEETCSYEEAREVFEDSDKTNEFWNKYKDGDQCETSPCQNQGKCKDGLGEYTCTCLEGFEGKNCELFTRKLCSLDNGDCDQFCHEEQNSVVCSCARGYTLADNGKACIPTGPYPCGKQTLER
Chain of Coagulation factor X (P00742 235-488 limits assumed): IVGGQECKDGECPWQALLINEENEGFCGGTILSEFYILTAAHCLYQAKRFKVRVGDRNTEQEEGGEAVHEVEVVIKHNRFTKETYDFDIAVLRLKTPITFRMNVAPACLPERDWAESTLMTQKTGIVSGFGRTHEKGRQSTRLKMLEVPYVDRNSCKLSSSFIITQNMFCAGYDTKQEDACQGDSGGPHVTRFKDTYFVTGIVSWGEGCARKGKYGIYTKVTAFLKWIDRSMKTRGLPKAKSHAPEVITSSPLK

In the case of `CC1(C)C2CC1[C@]1(C)OB(C(Cc3ccccc3)NC(=O)[C@@H]3CCCN3C(=O)[C@@H](NC(=O)OCc3ccccc3)C(c3ccccc3)c3ccccc3)O[C@@H]1C2` (some centres undefined), the inhibition constant Ki is 4300 nM on Coagulation factor X; 21 nM on Chymotrypsinogen A; 3000 nM on Plasminogen [2]; greater than 4800 nM in [3]; 440 nM at Serine protease 1; greater than 48000 nM in test [5]. Moreover, the Ki amounted to 59 nM at Prothrombin [6], 130 nM at Prothrombin [7], 130 nM at Prothrombin [8] and 9500 nM in test [9]. Further, the APTT in [1] is greater than 50 µM. This molecule registered a TT at Prothrombin [4] of 5.2 µM.
Regarding `CCCCCC(NC(=O)[C@@H]1CCCN1C(=O)[C@@H](NC(=O)OCc1ccccc1)C(c1ccccc1)c1ccccc1)B1O[C@@H]2CC3CC(C3(C)C)[C@]2(C)O1` (some centres undefined), the inhibition constant Ki at Coagulation factor X was 13000 nM; on Chymotrypsinogen A, 1200 nM; on Cathepsin G it was 14300 nM; at Plasminogen [2], 24000 nM; in test [3], 53000 nM; on Serine protease 1, 450 nM. For the same molecule, the inhibition constant Ki in [5] worked out at 540000 nM; at Prothrombin [6], 27 nM; at Prothrombin [7], 42 nM; at Prothrombin [8], 42 nM; in test [9] it was 160000 nM.
`CCC(C)(C)C(NC(=O)[C@@H]1CCCN1C(=O)[C@H](Cc1ccc2ccccc2c1)NC(=O)OCc1ccccc1)B1O[C@@H]2CC3CC(C3(C)C)[C@]2(C)O1` (some centres undefined): the inhibition constant (Ki) stood at 23000 nM on Coagulation factor X; 1460 nM at Chymotrypsinogen A; 13000 nM on Plasminogen [2]; 32000 nM in [3]; 2400 nM on Serine protease 1; 140000 nM in test [5]. The Ki at Prothrombin [6] came out at 140 nM; on Prothrombin [8] it was 82 nM; in test [9], 370000 nM. The same molecule showed an APTT in test [1] of 110 µM. Further, the TT at Prothrombin [4] stood at 16 µM.
Take `COCCCC(NC(=O)[C@@H]1CCCN1C(=O)[C@@H](NC(=O)OCc1ccccc1)C(c1ccccc1)c1ccccc1)B1O[C@@H]2CC3CC(C3(C)C)[C@]2(C)O1` (some centres undefined): the Ki on Coagulation factor X stood at 7200 nM; at Chymotrypsinogen A it was 2960 nM; at Plasminogen [2], 12000 nM; in test [3] it was 2400 nM; on Serine protease 1, 54 nM; in test [5], 33000 nM. The inhibition constant (Ki) came to 4 nM at Prothrombin [6], 3 nM at Prothrombin [7], 2 nM at Prothrombin [8] and 34000 nM in [9]. Moreover, the APTT in [1] came to 20 µM. For the same molecule, the TT at Prothrombin [4] is 0.63 µM.
For `CCC(C)(C)C(NC(=O)[C@@H]1CCCN1C(=O)[C@H](Cc1ccccc1)NC(=O)OCc1ccccc1)B1O[C@@H]2CC3CC(C3(C)C)[C@]2(C)O1` (some centres undefined), the inhibitory constant (Ki) was determined as 2600 nM at Coagulation factor X; 152 nM on Chymotrypsinogen A; 5500 nM at Plasminogen [2]; 4200 nM in [3]; 270 nM at Serine protease 1; 15000 nM in test [5]. Besides, the Ki worked out at 24 nM on Prothrombin [6], 7 nM at Prothrombin [7], 7 nM on Prothrombin [8] and 9500 nM in [9]. For the same molecule, in [1], the APTT turned out to be 4 µM. Further, the TT on Prothrombin [4] was found to be 1.1 µM.
As to `CCC(C)(C)C(NC(=O)[C@@H]1CCCN1C(=O)[C@@H](NC(=O)OCc1ccccc1)C(c1ccccc1)c1ccccc1)B1O[C@@H]2CC3CC(C3(C)C)[C@]2(C)O1` (some centres undefined), the inhibition constant (Ki) on Chymotrypsinogen A was 2890 nM; at Plasminogen [10], 17000 nM; at Plasminogen [2], 17000 nM; in test [3], greater than 63000 nM; on Serine protease 1, 560 nM; in test [5], greater than 63000 nM. Also, the Ki at Prothrombin [6] is 34 nM; at Prothrombin [7] it was 82 nM; at Prothrombin [8] it was 28 nM; in [9], greater than 63000 nM. The molecule further gave an APTT in [1] of 50 µM. At Prothrombin [4], this molecule yielded a TT of 21 µM.
Turning to `CCCCCC(NC(=O)[C@@H]1CCCN1C(=O)[C@H](Cc1ccccc1)NC(=O)OCc1ccccc1)B1O[C@@H]2CC3CC(C3(C)C)[C@]2(C)O1` (stereo in doubt; 3), the Ki on Coagulation factor X was 580 nM; at Chymotrypsinogen A, 115 nM; on Plasminogen [2], 2900 nM; in test [3] it was 1600 nM; at Serine protease 1 it was 320 nM; in [5] it was 23000 nM. Moreover, the Ki came to 19 nM on Prothrombin [6], 19 nM at Prothrombin [7], 19 nM on Prothrombin [8] and 120000 nM in test [9]. Besides, in [1], the APTT amounted to 2.3 µM.
In the case of `COCCC[C@@H](NC(=O)[C@@H]1CCCN1C(=O)[C@@H](Cc1ccccc1)NC(=O)OCc1ccccc1)B1O[C@@H]2CC3CC(C3(C)C)[C@]2(C)O1` (stereo in doubt; 9a), the Ki at Coagulation factor X amounted to 3100 nM; at Chymotrypsinogen A it was 1210 nM; at Plasminogen [2], 7800 nM; in test [3], 2100 nM; on Serine protease 1, 670 nM; in [5], 81000 nM. Moreover, the inhibition constant Ki came out at 28 nM on Prothrombin [6], 7 nM at Prothrombin [7], 7 nM on Prothrombin [8] and 6100 nM in test [9]. The APTT in test [1] is 3.4 µM.
For the molecule `CC1(C)C2CC1[C@]1(C)OB(C(Cc3ccccc3)NC(=O)[C@@H]3CCCN3C(=O)[C@H](Cc3ccccc3)NC(=O)OCc3ccccc3)O[C@@H]1C2` (some centres undefined), the inhibition constant (Ki) was 1200 nM at Coagulation factor X; 11 nM at Chymotrypsinogen A; 4500 nM on Plasminogen [2]; greater than 4300 nM in test [3]; 150 nM at Serine protease 1; greater than 4300 nM in test [5]. For the same molecule, the inhibitory constant (Ki) was 11 nM on Prothrombin [6], 18 nM on Prothrombin [7], 18 nM at Prothrombin [8] and greater than 4300 nM in [9]. The APTT in [1] is 2.5 µM. Further, on Prothrombin [4], the TT is 0.53 µM.

(Values after ChEMBL document CHEMBL1128727, “Characterization of a class of peptide boronates with neutral P1 side chains as highly selective inhibitors of thrombin” (J Med Chem, 1995).)
